Laboratory results taken from article PMC6644362 (ACS Omega, 2018).
Several values for one entry are separate records, joined by “and”; a condition that tells them apart may be missing. Identical values can stand only once.

Tests used:
recombinant human TK2 [1] = molecular target: T1, recombinant human TK2 (Homo sapiens, UniProt O00142); assay: Isothermal titration calorimetry; assay type: binding
T1 sequence (O00142 56-265 limits assumed): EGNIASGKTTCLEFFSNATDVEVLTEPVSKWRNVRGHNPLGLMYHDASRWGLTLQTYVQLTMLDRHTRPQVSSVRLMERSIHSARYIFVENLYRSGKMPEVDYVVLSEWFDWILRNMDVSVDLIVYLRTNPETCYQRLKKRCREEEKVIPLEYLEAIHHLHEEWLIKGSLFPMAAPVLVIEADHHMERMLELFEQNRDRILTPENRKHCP
How it was run: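 Calorimetry at 25 °C used 40 μM TK2 (dTTP-bound or dTTP-free) dialysed into 10 mM Tris/HCl pH 7.9, 1 mM MgCl2. Ligands were in dialysis buffer at 1–3 mM syringe concentration, also ATPγS into enzyme–dT/dC complexes. There was one 2 μL control injection, then 24 × 8 μL injections at 500 s intervals. Blanks were ligand into buffer and buffer into enzyme. Best-fit model per ligand; Kd = 1/KB.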

recombinant human TK2 [2] = molecular target: T1, recombinant human TK2; assay: Intrinsic tryptophan fluorescence; assay type: binding; conditions: for Kd / ΔFmax: mean ± SD; for Ka (quenching constant of the accessible fraction) / fa (fractional accessibility): modified Stern–Volmer equation; for quenching of the fluorescence emission on addition of ligand: titrated to dTTP-bound or dTTP-free TK2, 0.5–4000 μM; for fractional initial accessible fluorescence: summary of Table 2, dTTP-bound or dTTP-free TK2
[3] = molecular target: human recombinant dC kinase (dCK) (Homo sapiens, UniProt P27707); assay: ITC titration of ATPγS to dCK in the presence and absence of dC; assay type: binding
human recombinant dC kinase (dCK), sequence (P27707 whole entry): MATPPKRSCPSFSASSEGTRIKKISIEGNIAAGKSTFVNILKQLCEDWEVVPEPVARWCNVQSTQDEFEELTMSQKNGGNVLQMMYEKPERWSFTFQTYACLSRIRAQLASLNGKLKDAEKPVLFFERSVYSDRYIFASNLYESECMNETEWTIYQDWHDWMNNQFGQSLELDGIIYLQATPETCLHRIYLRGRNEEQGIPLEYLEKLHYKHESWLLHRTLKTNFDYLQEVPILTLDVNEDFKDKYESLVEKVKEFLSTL

TK2 = conditions: feedback inhibition, enzyme kinetic experiments; cited from earlier work
[4] = Kd (equilibrium binding constant), dTTP-bound TK2, one-site specific binding model
[5] = Kd (equilibrium binding constant), dTTP-free TK2, one-site specific binding model
[6] = dTTP-bound TK2, 2 μM TK2, 21 °C
[7] = dTTP-bound TK2, one-site specific binding model
[8] = dTTP-free TK2, one-site specific binding model
[9] = titrated to E–dC complex, 25 °C
[10] = titrated to E–dT complex, 25 °C
[11] = read-out: Kd (equilibrium binding constant), dTTP-bound TK2, one-site specific binding model

SMILES	Kd (recombinant human TK2 [2]; [4]) [µM]	Kd (recombinant human TK2 [2]; [5]) [µM]	Ka (quenching constant of the accessible fraction) (recombinant human TK2 [2]; [6]) [μM^–1]	fa (fractional accessibility) (recombinant human TK2 [2]; [6])	ΔFmax (recombinant human TK2 [2]; [7])	fa (fractional accessibility) (recombinant human TK2 [2]; dTTP-free TK2, 21 °C)	ΔFmax (recombinant human TK2 [2]; [8])	quenching of the fluorescence emission on addition of ligand (recombinant human TK2 [2])	Kd (recombinant human TK2 [2]; [11]) [µM]	fractional initial accessible fluorescence (recombinant human TK2 [2])	other results
Cc1cn([C@H]2C[C@H](O)[C@@H](CO)O2)c(=O)[nH]c1=O [dT, thymidine]	3.26 ± 1.01	13.3 ± 1.2	0.16	0.25 ± 0.01	21.95 ± 1.25	0.17 ± 0.02	69.7 ± 3.1	caused quenching			binding constant, times higher than that of dC (recombinant human TK2 [1]; ITC): 5 times; binding constant, times higher than that of dTTP (recombinant human TK2 [1]; ITC): 65 times; binding affinity, times higher than that of dC (recombinant human TK2 [1]; ITC, dTTP-bound enzyme): 3 times; Kd (recombinant human TK2 [1]; Kd1 (high affinity), dTTP-bound enzyme, two-site binding model): 0.55 µM; ΔG (Gibbs free energy) (recombinant human TK2 [1]; dTTP-bound enzyme, 25 °C): –7.1 ± 0.2 kcal/mol; ΔH (enthalpy changes) (recombinant human TK2 [1]; dTTP-bound enzyme, 25 °C): –72.7 ± 0.2 kcal/mol; ΔS (entropy changes) (recombinant human TK2 [1]; dTTP-bound enzyme, 25 °C): –220 cal/mol/deg; Kd (recombinant human TK2 [1]; read-out: Kd2 (lower affinity), dTTP-bound enzyme, two-site binding model): 6.13 µM; fa, fraction of the initial fluorescence accessible (recombinant human TK2 [2]; dTTP-bound TK2, modified Stern–Volmer equation): 25%
Nc1ncnc2c1ncn2[C@@H]1O[C@H](CO[P@](=O)(O)O[P@](=O)(O)O[P@@](=O)(O)S)[C@@H](O)[C@H]1O [ATPγS, adenosine 5′-(gamma-thio) triphosphate]											Kd (recombinant human TK2 [1]; Kd (dissociation constant), titrated to E–dC complex, 25 °C): 20 µM; Kd (recombinant human TK2 [1]; Kd (dissociation constant), titrated to E–dT complex, 25 °C): 0.93 µM; ΔG (Gibbs free energy) (recombinant human TK2 [1]; [9]): –0.18 ± 0.01 kcal/mol; ΔH (enthalpy changes) (recombinant human TK2 [1]; [9]): –7.5 ± 0.5 kcal/mol; ΔS (entropy changes) (recombinant human TK2 [1]; [9]): –24.9 cal/mol/deg; binding constant (recombinant human TK2 [1]; titrated to E–dT complex): 1.1 × 10^6 M^–1; ΔG (Gibbs free energy) (recombinant human TK2 [1]; [10]): –8.2 ± 0.1 kcal/mol; ΔH (enthalpy changes) (recombinant human TK2 [1]; [10]): –19.4 ± 0.8 kcal/mol; ΔS (entropy changes) (recombinant human TK2 [1]; [10]): –37.6 cal/mol/deg; ITC heat response / specific interaction (recombinant human TK2 [1]; titrated with either dTTP-bound or dTTP-free TK2): no heat response; binding to dCK alone (ITC) ([3]; absence of dC): does not bind; binding to the dCK–dC complex (ITC) ([3]; presence of dC): bind
Cc1cn([C@H]2C[C@H](F)[C@@H](CO)O2)c(=O)[nH]c1=O [FLT, 3′-fluoro-2′,3′-dideoxythymidine]			0.14 ± 0.02	0.24 ± 0.04	17.81 ± 0.99			caused quenching	6.17 ± 1.35	20–40%	
Cc1cn([C@H]2C[C@H](O)[C@@H](CO[P@](=O)(O)O[P@@](=O)(O)OP(=O)(O)O)O2)c(=O)[nH]c1=O [dTTP, deoxythymidine triphosphate]		3.64 ± 1.02				0.22 ± 0.01	57.6 ± 2.9	caused quenching		20–40%	Kd (recombinant human TK2 [1]; Kd (dissociation constant), dTTP-free enzyme, 25 °C, Kd = 1/KB): 36 µM and 35.7 µM; binding constant (recombinant human TK2 [1]; dTTP-free TK2): 2.8 × 10^4 M^–1; ΔG (Gibbs free energy) (recombinant human TK2 [1]; dTTP-free enzyme, 25 °C): –6.0 ± 0.1 kcal/mol; ΔH (enthalpy changes) (recombinant human TK2 [1]; dTTP-free enzyme, 25 °C): 237.2 ± 0.2 kcal/mol; ΔS (entropy changes) (recombinant human TK2 [1]; dTTP-free enzyme, 25 °C): 816 cal/mol/deg; Ki (TK2): 2.5 µM and ~2.5 µM
Nc1ccn([C@H]2C[C@H](O)[C@@H](CO)O2)c(=O)n1 [dC, deoxycytidine]	3.35 ± 0.81	5.64 ± 1.2		0.29 ± 0.05	19.86 ± 0.94	0.40 ± 0.10	67.5 ± 2.9	caused quenching		20–40%	ΔH (enthalpy changes) (recombinant human TK2 [1]; dTTP-bound enzyme, 25 °C): –23.4 ± 0.7 kcal/mol; ΔS (entropy changes) (recombinant human TK2 [1]; dTTP-bound enzyme, 25 °C): –7.9 cal/mol/deg
Cc1cn([C@H]2C[C@H](O)[C@@H](COP(=O)(O)O)O2)c(=O)[nH]c1=O [dTMP, deoxythymidine monophosphate]			0.79 ± 0.04	0.21 ± 0.02	16.74 ± 0.53			caused quenching	1.53 ± 0.28	20–40%	
Nc1ccn([C@H]2C[C@H](O)[C@@H](COP(=O)(O)O)O2)c(=O)n1 [dCMP, deoxycytidine monophosphate]			0.42 ± 0.03	0.21 ± 0.02	19.74 ± 1.18			caused quenching	4.42 ± 0.99	20–40%	
Nc1ccn([C@H]2C[C@H](O)[C@@H](COP(=O)(O)OP(=O)(O)OP(=O)(O)O)O2)c(=O)n1 [dCTP, deoxycytidine triphosphate]											ITC heat changes in the isothermogram (recombinant human TK2 [1]; dTTP-free enzyme): no heat changes
Cc1cn([C@H]2C[C@H](N=[N+]=[N-])[C@@H](CO)O2)c(=O)[nH]c1=O [AZT, 3′-Azido-2′,3′-dideoxythymidine]	6.94 ± 2.78			0.38 ± 0.04	12.77 ± 1.34			caused quenching		20–40%	
